# Most compounds without a hit are left out; they make up all but 2.5% or so of the library.
# TRPC4 potent: TRPC4 (mouse) allosteric potentiation; B-score at 10 µM; actives 0.42% (n = 310,000); Q9QUQ5; HEK293 TRPC4beta/mu-opioid, DAMGO EC20, Fluo-4 Ca2+ flux; active compounds read high;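 active = B-score of calcium response area above 5 SD of library B-scores, with initial fluorescence ratio within 5 SD of library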;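 also: B-score of integrated fluorescence ratio over time as area under calcium response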
# Target sequence (Q9QUQ5 whole entry, looked up): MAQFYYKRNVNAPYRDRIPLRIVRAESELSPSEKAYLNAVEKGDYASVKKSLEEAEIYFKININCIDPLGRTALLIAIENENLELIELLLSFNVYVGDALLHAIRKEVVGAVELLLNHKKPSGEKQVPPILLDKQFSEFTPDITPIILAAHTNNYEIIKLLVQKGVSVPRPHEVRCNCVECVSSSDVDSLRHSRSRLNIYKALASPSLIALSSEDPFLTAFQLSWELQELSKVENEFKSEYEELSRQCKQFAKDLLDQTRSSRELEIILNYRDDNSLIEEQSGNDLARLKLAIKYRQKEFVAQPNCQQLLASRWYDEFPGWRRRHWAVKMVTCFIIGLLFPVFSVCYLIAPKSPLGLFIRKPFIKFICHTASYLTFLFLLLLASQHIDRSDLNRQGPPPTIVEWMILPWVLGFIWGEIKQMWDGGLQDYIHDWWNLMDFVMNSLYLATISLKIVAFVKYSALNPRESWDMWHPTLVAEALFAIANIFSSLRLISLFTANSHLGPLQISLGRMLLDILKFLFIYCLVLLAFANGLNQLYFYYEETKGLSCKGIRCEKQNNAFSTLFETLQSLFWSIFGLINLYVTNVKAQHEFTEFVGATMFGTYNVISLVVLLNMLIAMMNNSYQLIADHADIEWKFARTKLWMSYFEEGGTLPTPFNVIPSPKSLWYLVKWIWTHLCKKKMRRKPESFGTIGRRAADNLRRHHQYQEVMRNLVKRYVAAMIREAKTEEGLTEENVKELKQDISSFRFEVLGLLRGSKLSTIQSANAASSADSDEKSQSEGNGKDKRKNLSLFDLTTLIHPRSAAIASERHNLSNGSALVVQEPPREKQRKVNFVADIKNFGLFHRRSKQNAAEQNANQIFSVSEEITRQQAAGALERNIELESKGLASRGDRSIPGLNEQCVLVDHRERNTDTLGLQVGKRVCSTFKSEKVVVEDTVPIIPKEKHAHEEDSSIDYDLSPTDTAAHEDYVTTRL
# Platelet DG rel: platelet dense granule release activity. human platelet-rich plasma, SFLLRN dense granule ATP release, luminescence. actives 0.22% (n = 300,000). inhibition, %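 (compounds screened at 7.5 µM in platelet-rich plasma)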;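 active = mean replicate score, as percent of positive control, at or above 50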
# TRPC4 inh: inhibitors of mouse TRPC4 channel. AID 2247. HEK293 TRPC4beta/mu-opioid, DAMGO-evoked Fluo4 calcium flux; active compounds read low. Q9QUQ5. actives 0.39% (n = 300,000). B-score at 10 µM;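 active = B-score over 3 SD under the library average, no early fluorescence shift, positive overall ratio signal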
#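 Material: HEK293 cells with stable TRPC4beta plus mu-opioid receptor expression / Probe or stimulus: DAMGO in two steps, submaximal then maximal / Compound: single concentration per test compound / Technique: kinetic Fluo4 fluorescence imaging of calcium influx / Read-out: per-well B score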
# TRPC4 act: opens the mouse TRPC4 cation channel. HEK293 TRPC4beta/mu-opioid, Fluo4 calcium fluorescence; active compounds read high. B-score at 10 µM. actives 0.49% (n = 310,000). AID 2237;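 active = B-score above 5 SD of library B-scores, and initial fluorescence ratio not above library mean plus 5 SD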;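 also: positive B-score marks a calcium rise read as TRPC4 activation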
#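 Material: HEK293 stable line with TRPC4beta plus mu-opioid receptor; technique: Fluo4 calcium-sensitive dye fluorescence, kinetic, 1 Hz baseline; timing: Fluo4 dye loading 45 min at room temperature, 110 s recording; controls: assay buffer as low control, maximal DAMGO as high control; read-out: integrated baseline-normalised fluorescence ratio, converted to per-well B score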
# TRPC6 inhibitor: blocks the mouse TRPC6 cation channel; Q61143; HEK293-TRPC6, membrane potential dye, ACh-evoked depolarization; active compounds read low; B-score at 10 µM; actives 1.1% (n = 310,000); AID 2553;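 active = B-score under library mean minus 3 SD, initial fluorescence not abnormally high, positive integrated signal ratio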;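 also: B-score derived from integrated fluorescence ratio over the kinetic read; more negative B-score means stronger inhibition of depolarization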
# TRPC6 act: mouse TRPC6 channel activation. HEK293-TRPC6 membrane potential dye fluorescence; active compounds read high. B-score at 10 µM. Q61143. actives 0.13% (n = 310,000);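 active = B-score of the integrated fluorescence ratio above library mean plus 3 SD, and starting fluorescence ratio within library mean plus 5 SD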;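 also: higher score means more depolarization so channel activation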
# TRPC4 spec 2: mouse TRPC4 off-target activity of TRPC6 inhibitors, second screen; actives 42% (n = 920); HEK293 TRPC4/MOR, membrane potential dye fluorescence; channel activated by saturating DAMGO dose; inhibition, % at 10 µM; shares compounds with TRPC6 inhibitor;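 active = compounds whose fluorescence signal differed from control wells by over 3 SD, either direction, in both duplicate plates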
# TRPC4 spec: tests whether TRPC6 inhibitors also affect mouse TRPC4; shares compounds with TRPC6 inhibitor; HEK293 TRPC4/mu-opioid, membrane potential fluorescence; activity change, negative = inhibition, % at 10 µM; actives 61% (n = 920); AID 2777;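 active = rise or fall in signal beyond 3 SD of buffer-only wells in both replicate plates, either sign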;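 also: integrated kinetic ratio of fluorescence range over baseline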
# HEK293 MPD ctr 2-1: parental HEK293 nonspecific activity of TRPC6 inhibitors, second screen. parental HEK293 membrane potential dye fluorescence; maximal acetylcholine challenge after compound addition. AID 2779. actives 31% (n = 920). signal change vs control, % at 10 µM. shares compounds with TRPC6 inhibitor;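 active = membrane potential signal moving either way by over 3 SD of the maximum-effect control, in both duplicate plates, meaning non-specific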
# HEK293 MPD ctr-1: checks TRPC6 inhibitor effects in parental HEK293 cells; shares compounds with TRPC6 inhibitor; parental HEK293 membrane potential dye fluorescence; membrane potential signal change, % at 10 µM; actives 60% (n = 920); AID 2780;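 active = membrane potential signal shifting up or down by more than 3 SD of buffer-only wells, on both duplicate plates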
# HEK293 MPD ctr-2: parental HEK293 nonspecific activity of TRPC6 modulators. shares compounds with TRPC6 inhibitor. membrane potential dye fluorescence. membrane potential signal change, % at 10 µM. actives 51% (n = 2,400). AID 488924;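 active = membrane potential signal moves up or down beyond 5 SD from buffer-only wells, on both duplicate plates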
# HEK293 MPD ctr 2-2: parental HEK293 nonspecific activity of TRPC6 modulators, second screen | shares compounds with TRPC6 inhibitor | membrane potential dye fluorescence; after compound, maximal acetylcholine stimulation | inhibition, % at 10 µM | actives 14% (n = 2,400) | AID 488926;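 active = membrane potential signal drops by more than 5 SD from the mean control signal, in both duplicate plates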;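 also: plate controls were acetylcholine ECmax control wells for no effect and buffer only wells for full effect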
# TRPC4 ctr mod: mouse TRPC4 off-target activity of TRPC6 modulators; actives 69% (n = 2,400); HEK293 TRPC4/mu-opioid, membrane potential fluorescence; shares compounds with TRPC6 inhibitor; percent change from control (negative = decrease, positive = increase), % at 10 µM; AID 488927;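 active = membrane potential signal moved up or down beyond 5 SD of buffer control wells, in both duplicate plates, actives on both sides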;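 also: plate controls were assay buffer wells for no effect and DAMGO maximal-effect wells for full effect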
# TRPC4 ctr inh 2: second selectivity test of TRPC6 modulators against mouse TRPC4. shares compounds with TRPC6 inhibitor. HEK293 TRPC4/mu-opioid, membrane potential dye fluorescence; stimulated with maximal-effect DAMGO. inhibition, % at 10 µM. actives 55% (n = 2,400). AID 488928;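 active = drop in membrane potential signal beyond 5 SD of the control wells in both duplicate plates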;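 also: TRPC4 counter screen for TRPC6 hits run under conditions tuned for TRPC6 not TRPC4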
# TRPC6 block conf: confirmation of mouse TRPC6 inhibitors; shares compounds with TRPC6 inhibitor; HEK293-TRPC6, membrane potential dye, ACh-evoked depolarization; inhibition, % at 10 µM; actives 43% (n = 3,300); AID 488960;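 active = fluorescence ratio falls more than 5 SD below the full-stimulation control mean, in both duplicate runs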;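 also: integrated fluorescence ratio of peak minus minimum over baseline after agonist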
# TRPC6 act conf: confirmation of mouse TRPC6 activators; shares compounds with TRPC6 inhibitor; HEK293-TRPC6 membrane potential dye fluorescence, FDSS; activation, % at 10 µM; actives 11% (n = 2,800);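 active = ratio signal rise beyond 5 SD above unstimulated control wells' mean, seen in both duplicate runs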;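 also: plate controls were buffer EC0 wells for no effect and acetylcholine ECmax response for full effect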
# Active calls of the source: *; i = inactive; · = not tested or not shown.
SMILES,TRPC4 potent,Platelet DG rel,TRPC4 inh,TRPC4 act,TRPC6 inhibitor,TRPC6 act,HEK293 MPD ctr-2,HEK293 MPD ctr 2-2,TRPC4 ctr mod,TRPC4 ctr inh 2,TRPC6 block conf,TRPC6 act conf,others
CCN(CC)CCCNC(=O)CCC(=O)Nc1ccc2nc(N3CCCCC3)cc(C)c2c1,i,2,i,i,i,i,·,·,·,·,·,·,
CCOC(=O)C1CCCN(C(=O)c2cnn3c(C(F)F)cc(-c4ccc(C)cc4)nc23)C1 (stereo unspecified),i,2,i,i,-6.2*,i,156%*,i,37%*,i,i,·,
Cc1cc(C)n2nc(C(=O)N3CCCC(N4CCN(c5ccccc5C)CC4)C3)cc2n1 (stereo unspecified),i,-2,i,i,i,i,·,·,·,·,·,·,
COc1ccc(C2OC(=O)CC2C(=O)NCc2ccccc2Cl)cc1OC (stereo unspecified),i,-3,i,i,i,i,·,·,·,·,·,·,
CC(=O)NCCn1c(SCc2ccccc2F)nc2ccccc2c1=O,i,-3,i,i,i,i,·,·,·,·,·,·,
CC(C)(C)c1ccc(OCCC(=O)NCCc2ccc(S(N)(=O)=O)cc2)cc1,i,-5,i,i,i,i,·,·,·,·,·,·,
Nc1nc(N2CCN(C(=O)c3ccco3)CC2)nc2ccccc12,i,-4,i,i,-7.5*,i,·,·,·,·,i,i,TRPC4 spec 2=i;TRPC4 spec=-23%*;HEK293 MPD ctr 2-1=i;HEK293 MPD ctr-1=-412%*
CN(C)CCCN(C(=O)c1ccco1)c1nc2ccc(F)cc2s1,i,0,i,i,-5.6*,i,-150%*,78%*,-39%*,84%*,64%*,i,
COC(=O)C1Cc2c([nH]c3ccccc23)C2(CCN(Cc3ccccc3)CC2)N1 (stereo unspecified),i,·,i,i,-7.5*,i,·,·,·,·,i,i,TRPC4 spec 2=47%*;TRPC4 spec=5.6%*;HEK293 MPD ctr 2-1=248%*;HEK293 MPD ctr-1=i
Cn1c(=O)c2c(nc(N3CCOCC3)n2CCSc2ncccn2)n(C)c1=O,i,3,i,i,-5.6*,i,-360%*,i,-56%*,i,i,i,
Cc1ccc(OCC(=O)N2c3ccccc3CC2C)c([N+](=O)[O-])n1 (stereo unspecified),i,-2,i,i,i,i,·,·,·,·,·,·,
O=C1S/C(=C\c2ccc(N3CCOCC3)o2)C(=O)N1Cc1c(F)cccc1Cl,17*,-11,i,43*,i,28*,226%*,i,117%*,i,i,i,
COC(=O)c1cc(C(=O)OCC(=O)NC2CCS(=O)(=O)C2)cc([N+](=O)[O-])c1 (stereo unspecified),i,1,i,i,i,i,·,·,·,·,·,·,
COc1ccc2c(n1)Sc1nc3ccccc3nc1N2,i,-4,i,i,i,19*,210%*,i,106%*,i,i,i,
O=C1/C(=C/c2cccs2)CCC/C1=C\c1cccs1,i,-2,i,i,i,i,·,·,·,·,·,·,
CC(CN1c2ccccc2Sc2ccccc21)N(C)C (stereo unspecified),i,-3,i,i,-6.1*,i,i,94%*,8.0%*,32%*,72%*,i,
COC(=O)CSc1nc2sc3c(c2c(=O)n1-c1ccccc1)CCN(C)C3,i,-4,i,i,i,i,·,·,·,·,·,·,
COc1ccc(-c2[nH]n(-c3ccc([N+](=O)[O-])cc3)c(=O)c2C=NCCN2CCNCC2)cc1,i,6,i,i,-6.5*,i,-227%*,i,-42%*,50%*,50%*,i,
Cc1nn(-c2cc(N3CCCCCC3)ccc2[N+](=O)[O-])c(=O)c2ccccc12,i,-3,i,i,i,i,·,·,·,·,·,·,
Cc1cc(N2CCN(C)CC2)nc2ccc(NC(=O)CCC(=O)N3CCN(c4ccc([N+](=O)[O-])cc4)CC3)cc12,i,-3,i,i,i,12*,237%*,i,44%*,i,i,84%*,
COC(=O)C1=C(N)OC2=C(C(=O)CC(C)(C)C2)C1c1cc2c(cc1Cl)OCO2 (stereo unspecified),i,0,i,i,-9.3*,i,·,·,·,·,i,i,TRPC4 spec 2=34%*;TRPC4 spec=i;HEK293 MPD ctr 2-1=i;HEK293 MPD ctr-1=i
Cc1cc(N2CCN(S(=O)(=O)c3ccccc3)CC2)c2ccccc2n1,i,-17,i,i,-8.9*,i,-187%*,i,-31%*,68%*,48%*,i,
COc1ccccc1C(=O)C1CCCN(C(=O)c2cccnc2SC)C1 (stereo unspecified),i,-2,i,i,i,i,·,·,·,·,·,·,
CC(C)N(c1ccccc1)c1ccc(NC(=S)NCCN(C)C)cc1,i,-6,i,i,-6.6*,i,i,i,i,40%*,46%*,i,

# Screens deposited in PubChem BioAssay by several laboratories.
